Data: EPA's CvTdb concentration-time database

Tests used:
[1] = tested on: Rat; assay: concentration in liver after dosing; conditions: 1 h; dosed: Fluorotelomer alcohol 8+2; 24 mg/kg; oral; Male; Harlan Sprague Dawley
[2] = tested on: Rat; assay: concentration in plasma after dosing; conditions: 10 min; dosed: Di-n-butyl phthalate; 20 mg/kg; iv; Male; Sprague-Dawley
[3] = tested on: Rat; assay: concentration in plasma after dosing; conditions: 1 h; dosed: Di-n-butyl phthalate; 100 mg/kg; oral; Male; Sprague-Dawley
[4] = tested on: Rat; assay: concentration in plasma after dosing; conditions: dosed: dichloroacetic acid, 100 mg/kg, oral, Male, F344
[5] = tested on: human; assay: concentration in plasma after dosing; negative times count back from the end of exposure; conditions: dosed: trichloroethylene, 100 ppm, inhalation, duration: 4 hr, person
Method in brief: (§1)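 Concentration-versus-time or amount-versus-time points were compiled from published in vivo toxicokinetic studies and from two structured collections. The studies were found by PubMed searching, classifier screening and manual review. Points were mostly digitised from plot screenshots with WebPlotDigitizer, otherwise copied from tables, and kept in the reported units. Dose, route, subject details and medium were curated by hand from each paper, and sampling and analytical methods follow each source and were often unreported.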

[6] = tested on: Rat; assay: concentration in plasma after dosing; conditions: 40 min; dosed: dichloroacetic acid; 100 mg/kg; oral; Male; F344
[7] = tested on: Rat; assay: concentration in plasma after dosing; conditions: 5 min; dosed: dichloroacetic acid; 10 mg/kg; oral; Male; Harlan Sprague Dawley
[8] = tested on: human; conditions: dosed: trichloroethylene, 100 ppm, inhalation, duration: 4 hr, person
Method in brief: as §1

[9] = tested on: rat; assay: concentration in plasma after dosing; conditions: dosed: trichloroethylene, 600.4 ppm, inhalation, duration: 4 hr, female, Fischer-344
[10] = tested on: Rat; assay: concentration in plasma after dosing; conditions: dosed: Perfluorodecanoic acid, 2 mg/kg, iv, Male, F344
[11] = tested on: Rat; assay: concentration in plasma after dosing; conditions: dosed: Perfluorodecanoic acid, 2 mg/kg, iv, Male, F344; remark: listed apart in the source
[12] = tested on: Rat; assay: concentration in kidney after dosing; conditions: 864 h; dosed: Perfluorodecanoic acid; 10 mg/kg; oral; Female; Harlan Sprague Dawley
[13] = tested on: Rat; assay: concentration in thymus after dosing; conditions: 5.333 h; dosed: Thiodiglycolic Acid; 20 mg/kg; iv; Female; Harlan Sprague Dawley
[14] = tested on: Rat; assay: concentration in heart after dosing; conditions: 3 h; dosed: Thiodiglycolic Acid; 20 mg/kg; iv; Male; Harlan Sprague Dawley
[15] = tested on: Rat; assay: concentration in thymus after dosing; conditions: 20 min; dosed: Thiodiglycolic Acid; 20 mg/kg; iv; Female; F344
[16] = tested on: Rat; assay: concentration in liver after dosing; conditions: 6.667 h; dosed: Thiodiglycolic Acid; 20 mg/kg; iv; Female; Harlan Sprague Dawley
[17] = tested on: Rat; assay: concentration in thymus after dosing; conditions: 20 min; dosed: Thiodiglycolic Acid; 20 mg/kg; iv; Female; Harlan Sprague Dawley
[18] = tested on: Rat; assay: concentration in heart after dosing; conditions: 6.667 h; dosed: Thiodiglycolic Acid; 20 mg/kg; iv; Female; Harlan Sprague Dawley
[19] = tested on: Rat; assay: concentration in plasma after dosing; conditions: 3 h; dosed: Thiodiglycolic Acid; 20 mg/kg; iv; Female; Harlan Sprague Dawley
[20] = tested on: Rat; assay: concentration in liver after dosing; conditions: 3 h; dosed: Thiodiglycolic Acid; 20 mg/kg; iv; Female; Harlan Sprague Dawley
[21] = tested on: Rat; assay: concentration in plasma after dosing; conditions: 30 h; dosed: Primidone; 130 mg/kg; oral; Male; F344
[22] = tested on: Rat; assay: concentration in plasma after dosing; conditions: 12 h; dosed: Primidone; 130 mg/kg; oral; Male; Harlan Sprague Dawley
[23] = tested on: Rat; assay: concentration in plasma after dosing; conditions: 3 h; dosed: Primidone; 80 mg/kg; oral; Male; F344
[24] = tested on: Rat; assay: concentration in plasma after dosing; conditions: dosed: Bis 2-Chloroethoxy Methane, 40 mg/kg, iv, Male, Harlan Sprague Dawley
[25] = tested on: Rat; assay: concentration in thymus after dosing; conditions: 6 h; dosed: Bis 2-Chloroethoxy Methane; 20 mg/kg; iv; Female; F344
[26] = tested on: Rat; assay: concentration in plasma after dosing; conditions: 1 h; dosed: Bis 2-Chloroethoxy Methane; 40 mg/kg; iv; Male; Harlan Sprague Dawley
[27] = tested on: Rat; assay: concentration in thymus after dosing; conditions: 1 h; dosed: Bis 2-Chloroethoxy Methane; 20 mg/kg; iv; Male; F344
[28] = tested on: Rat; assay: concentration in heart after dosing; conditions: 1 h; dosed: Bis 2-Chloroethoxy Methane; 20 mg/kg; iv; Male; F344
[29] = tested on: Rat; assay: concentration in plasma after dosing; conditions: 1 h; dosed: Bis 2-Chloroethoxy Methane; 20 mg/kg; iv; Female; F344
[30] = tested on: Rat; assay: concentration in plasma after dosing; conditions: 40 min; dosed: Bis 2-Chloroethoxy Methane; 20 mg/kg; iv; Male; F344
[31] = tested on: Rat; assay: concentration in thymus after dosing; conditions: 7 h; dosed: Bis 2-Chloroethoxy Methane; 20 mg/kg; iv; Female; F344

OCCC(F)(F)C(F)(F)C(F)(F)C(F)(F)C(F)(F)C(F)(F)C(F)(F)C(F)(F)F [Fluorotelomer alcohol 8+2]
Conditions	concentration in liver [ng/g]
[1]	4670

CCCCOC(=O)c1ccccc1C(=O)O [Mono-n-butyl phthalate]
Conditions	concentration in plasma [µg/mL]
[2]	28.8
[3]	14.9

O=C(O)C(Cl)Cl [dichloroacetic acid]
concentration in plasma [µg/mL]
Conditions	0 h	1.25 h	2 min
[4]	–	43.5	2.56
[5]	0.012	–	–

[5], during exposure
Conditions	concentration in plasma [µg/mL]
-3 h	0.006
-2 h	0.008

Conditions	concentration in plasma [µg/mL]
[6]	13.8
[7]	0.43

O=C(O)C(Cl)(Cl)Cl [trichloroacetic acid]
Conditions	amount in urine after dosing [mg]	concentration in plasma [µg/mL]
[8], 1 h	0.21	–
[8], 2 h	0.25	–
[8], 4 h	0.57	–
[8], 8 h	2.37	–
[8], 12 h	1.32	–
[8], 16 h	0.93	–
[8], 24 h	2.15	–
[8], 36 h	4.32	–
[8], 48 h	8.17	–
[8], 60 h	7.79	–
[8], 72 h	7.83	–
[8], 84 h	6.95	–
[8], 96 h	4.34	–
[8], 108 h	4.56	–
[8], 120 h	3.32	–
[8], 132 h	3.23	–
[8], 144 h	4	–
[8], 156 h	2.44	–
[8], 168 h	1.44	–
[8], 180 h	2.55	–
[9], 0.1633 h	–	10.2
[9], 0.5306 h	–	11.4
[9], 0.898 h	–	11.8
[9], 1.633 h	–	13.4
[9], 2.122 h	–	15.8
[9], 5.061 h	–	18.3
[9], 21.1 h	–	5.73
[9], 29.06 h	–	2.75
[9], 46.08 h	–	1.15

O=C(O)C(F)(F)C(F)(F)C(F)(F)C(F)(F)C(F)(F)C(F)(F)C(F)(F)C(F)(F)C(F)(F)F [Perfluorodecanoic acid]
concentration in plasma [µg/mL]
Conditions	6 h	12 h	864 h	1200 h
[10]	–	5.77	–	0.86
[11]	6.36	–	1.55	–

Conditions	concentration in kidney [ng/g]
[12]	18600

O=C(O)CSCC(=O)O [Thiodiglycolic Acid]
Conditions	concentration in heart [ng/g]	concentration in liver [ng/g]	concentration in plasma [µg/mL]	concentration in thymus [ng/g]
[13]	–	–	–	372
[14]	1040	–	–	–
[15]	–	–	–	5640
[16]	–	7630	–	–
[17]	–	–	–	5770
[18]	262	–	–	–
[19]	–	–	0.51	–
[20]	–	11500	–	–

CCC1(c2ccccc2)C(=O)NC(=O)NC1=O [Phenobarbital]
Conditions	concentration in plasma [µg/mL]
[21]	1.78
[22]	2.49
[23]	5.24

ClCCOCOCCCl [Bis 2-Chloroethoxy Methane]
[24]
Conditions	concentration in plasma [µg/mL]
5.333 h	0.067
10 min	22.6

Conditions	concentration in heart [ng/g]	concentration in plasma [µg/mL]	concentration in thymus [ng/g]
[25]	–	–	32.1
[26]	–	3.1	–
[27]	–	–	5370
[28]	1380	–	–
[29]	–	0.9	–
[30]	–	1.59	–
[31]	–	–	17.7
